Experiments:
[1] = (§1) Dose that causes approximately 50% lethality in mice, when given perorally; format: ADME, organism-based; conditions: mouse, in vivo, po
Outline: (§2)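 Mice in groups of one to three were dosed orally. Deaths were scored on day 7 after dosing, and the LD50 was obtained by graphical interpolation.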

[2] = (§3) Dose that causes approximately 50% lethality in mice, when given intravenously; format: ADME, organism-based; conditions: mouse, in vivo, iv
[3] = molecular target: Indolethylamine N-methyltransferase (Homo sapiens) (UniProt O95050); assay: In vitro evaluation of Indoleethylamine-N-methyltransferase in human lung preparations for the ability to inhibit conversion of N-methyltryptamine (NMT) to N,N-dimethyltryptamine (DMT) at dose 25 ug/mL; format: tissue-based
Sequence of Indolethylamine N-methyltransferase (Homo sapiens) (O95050 whole entry): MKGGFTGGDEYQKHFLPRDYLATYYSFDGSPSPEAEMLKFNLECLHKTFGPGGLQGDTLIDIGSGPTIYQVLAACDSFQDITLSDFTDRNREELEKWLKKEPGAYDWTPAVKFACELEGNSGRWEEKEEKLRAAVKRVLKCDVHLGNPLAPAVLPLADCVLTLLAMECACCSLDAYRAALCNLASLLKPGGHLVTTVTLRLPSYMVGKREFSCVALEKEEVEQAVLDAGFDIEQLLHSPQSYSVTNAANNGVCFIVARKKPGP
Outline: (§4)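 Human lung INMT was taken from the 50000g supernatant, cut with 40-60% ammonium sulfate, dialysed and purified on Sephadex G-150. The reaction contained 0.007 M N-methyltryptamine stock, S-[methyl-14C]adenosylmethionine and potassium phosphate, pH 7.9, in 0.105 mL, run 90 min at 37 °C. It was stopped with borate at pH 10. [14C]DMT was extracted into isoamyl alcohol and counted by scintillation.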

[4] = tested on: Indolethylamine N-methyltransferase (Oryctolagus cuniculus); assay: In vivo evaluation of inhibitory activity against rabbit lung Indoleethylamine-N-methyltransferase at intravenous dose 10 mg/kg *(p<0.02)
[5] = molecular target: Indolethylamine N-methyltransferase (Homo sapiens) (UniProt O95050); assay: In vitro evaluation of Indoleethylamine-N-methyltransferase in human lung preparations for the ability to inhibit conversion of N-methyltryptamine (NMT) to N,N-dimethyltryptamine (DMT) at dose 2.5 ug/mL; format: tissue-based; outline: as §4
[6] = tested on: Indolethylamine N-methyltransferase (Oryctolagus cuniculus); assay: In vivo evaluation of specific activity against rabbit lung Indoleethylamine-N-methyltransferase at intravenous dose of 4 mg/kgmade acidic to pH 2 with dil. HCl
[7] = tested on: Indolethylamine N-methyltransferase (Oryctolagus cuniculus); assay: In vivo evaluation of specific activity against rabbit lung Indoleethylamine-N-methyltransferase at oral dose of 25 mg/kg
[8] = tested on: Indolethylamine N-methyltransferase (Oryctolagus cuniculus); assay: Compound tested for inhibitory activity against rabbit lung Indoleethylamine-N-methyltransferase at oral dose 25 mg/kg
[9] = tested on: Indolethylamine N-methyltransferase (Oryctolagus cuniculus); assay: Compound tested for inhibitory activity against rabbit lung Indoleethylamine-N-methyltransferase at 4 mg/kg intravenously
[10] = tested on: Indolethylamine N-methyltransferase (Oryctolagus cuniculus); assay: Compound tested for inhibitory activity against rabbit lung Indoleethylamine-N-methyltransferase at intravenous dose 4 mg/kg *(p<0.027)
[11] = tested on: Indolethylamine N-methyltransferase (Oryctolagus cuniculus); assay: Compound tested for inhibitory activity against rabbit lung Indoleethylamine-N-methyltransferase at oral dose 25 mg/kg *(p<0.026)
[12] = Dose that causes approximately 50% lethality in mice, when given intraperitoneally; format: ADME, organism-based; conditions: mouse, in vivo, ip
[13] = tested on: Indolethylamine N-methyltransferase (Oryctolagus cuniculus); assay: Compound tested for inhibitory activity against rabbit lung Indoleethylamine-N-methyltransferase at intravenous dose 4 mg/kg *(p<0.008
[14] = tested on: Indolethylamine N-methyltransferase (Oryctolagus cuniculus); assay: In vivo evaluation of specific activity against rabbit lung Indoleethylamine-N-methyltransferase at intravenous dose of 4 mg/kg
[15] = tested on: Oryctolagus cuniculus; assay: 10 mg/kg of [14C]- radiolabeled compound was intravenously […] injected in rabbit, and radioactivity content in feces was estimated at 0-24 h; format: ADME, organism-based; conditions: in vivo, iv
Outline: (§5)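 Male New Zealand white rabbit (825 g), [14C]-labelled drug given intravenously at 10 mg/kg. Urine collected at 6, 24, 48 and 72 h and feces at 24, 48 and 72 h post-dose. Radioactivity is counted and expressed as % of administered dose.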

[16] = tested on: Oryctolagus cuniculus; assay: 10 mg/kg of [14C]- radiolabeled compound was intravenously […] injected in rabbit, and radioactivity content in feces was estimated at 24-48 h; format: ADME, organism-based; conditions: in vivo, iv; outline: as §5
[17] = tested on: Mus musculus; assay: as §3; format: functional; conditions: iv
[18] = tested on: Oryctolagus cuniculus; assay: 10 mg/kg of [14C]- radiolabeled compound was intravenously injected in rabbit, and radioactivity content in urine was estimated at 24-48 h; format: ADME, organism-based; conditions: in vivo, iv; outline: as §5
[19] = tested on: Oryctolagus cuniculus; assay: 10 mg/kg of [14C]- radiolabeled compound was intravenously injected in rabbit, and radioactivity content in urine was estimated (total); format: ADME, organism-based; conditions: in vivo, iv; outline: as §5
[20] = tested on: Oryctolagus cuniculus; assay: 25 mg/kg of [14C]- radiolabeled compound was perorally injected in rabbit, and radioactivity content in urine was estimated (total); format: ADME, organism-based; conditions: in vivo, po
Outline: (§6)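 Male New Zealand white rabbit (825 g) dosed by gavage at 25 mg/kg. The dosing solution was [14C]-labelled plus unlabelled drug in distilled water, 2 mg free base/mL, specific activity 1183 dpm/μg. Urine collected at 6, 24, 48 and 72 h and feces at 24, 48 and 72 h. Radioactivity is expressed as % of administered dose.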

[21] = tested on: Oryctolagus cuniculus; assay: 25 mg/kg of [14C]- radiolabeled compound was perorally injected in rabbit, and radioactivity content in urine was estimated at 24-48 h; format: ADME, organism-based; conditions: in vivo, po; outline: as §6
[22] = tested on: Oryctolagus cuniculus; assay: 25 mg/kg of [14C]- radiolabeled compound was orally (gavage) injected in rabbit, and radioactivity content in feces was estimated at 24-48 h; format: ADME, organism-based; conditions: in vivo, po; outline: as §6
[23] = tested on: Oryctolagus cuniculus; assay: 25 mg/kg of [14C]- radiolabeled compound was perorally injected in rabbit, and radioactivity content in urine was estimated at 0-6 h; format: ADME, organism-based; conditions: in vivo, po; outline: as §6
[24] = tested on: Oryctolagus cuniculus; assay: 25 mg/kg of [14C]- radiolabeled compound was orally (gavage) injected in rabbit, and radioactivity content in feces was estimated at 48-72 h; format: ADME, organism-based; conditions: in vivo, po; outline: as §6
[25] = tested on: Oryctolagus cuniculus; assay: 10 mg/kg of [14C]- radiolabeled compound was intravenously injected in rabbit, and radioactivity content in urine was estimated at 0-6 h; format: ADME, organism-based; conditions: in vivo, iv; outline: as §5
[26] = tested on: Oryctolagus cuniculus; assay: 10 mg/kg of [14C]- radiolabeled compound was intravenously […] injected in rabbit, and radioactivity content in feces was estimated (total); format: ADME, organism-based; conditions: in vivo, iv; outline: as §5
[27] = tested on: Oryctolagus cuniculus; assay: 25 mg/kg of [14C]- radiolabeled compound was orally (gavage) injected in rabbit, and radioactivity content in feces was estimated (total); format: ADME, organism-based; conditions: in vivo, po; outline: as §6
[28] = tested on: Oryctolagus cuniculus; assay: 25 mg/kg of [14C]- radiolabeled compound was orally (gavage) injected in rabbit, and radioactivity content in feces was estimated at 0-24 h; format: ADME, organism-based; conditions: in vivo, po; outline: as §6
[29] = tested on: Oryctolagus cuniculus; assay: 10 mg/kg of [14C]- radiolabeled compound was intravenously injected in rabbit, and radioactivity content in urine was estimated at 6-24 h; format: ADME, organism-based; conditions: in vivo, iv; outline: as §5
[30] = tested on: Oryctolagus cuniculus; assay: 10 mg/kg of [14C]- radiolabeled compound was intravenously […] injected in rabbit, and radioactivity content in feces was estimated at 48-72 h; format: ADME, organism-based; conditions: in vivo, iv; outline: as §5
[31] = tested on: Oryctolagus cuniculus; assay: 25 mg/kg of [14C]- radiolabeled compound was perorally injected in rabbit, and radioactivity content in urine was estimated at 48-72 h; format: ADME, organism-based; conditions: in vivo, po; outline: as §6
[32] = tested on: Oryctolagus cuniculus; assay: 10 mg/kg of [14C]- radiolabeled compound was intravenously injected in rabbit, and radioactivity content in urine was estimated at 48-72 h; format: ADME, organism-based; conditions: in vivo, iv; outline: as §5
[33] = species: Mus musculus; assay: as §1; format: functional; conditions: po; outline: as §2
[34] = tested on: Oryctolagus cuniculus; assay: 25 mg/kg of [14C]- radiolabeled compound was perorally injected in rabbit, and radioactivity content in urine was estimated at 6-24 h; format: ADME, organism-based; conditions: in vivo, po; outline: as §6
[35] = tested on: Indolethylamine N-methyltransferase (Oryctolagus cuniculus); assay: Compound tested for specific activity against rabbit lung Indoleethylamine-N-methyltransferase at oral dose of 20 mg/kg
[36] = tested on: Indolethylamine N-methyltransferase (Oryctolagus cuniculus); assay: Compound tested for specific activity against rabbit lung Indoleethylamine-N-methyltransferase at intravenous dose of 10 mg/kg

Compound | LD50 [1] [mg/kg] | LD50 [2] [mg/kg] | inhibition [3] [%] | inhibition [5] [%] | Specific activity [7] [dpm] | further results
CCNC(=O)/N=C1\SCCN1C | 203 | 1110 | 0 |  |  | 
CC(=O)N[C@@H](Cc1ccccc1)C(=O)/N=C1\SCCN1C |  |  |  |  |  | inhibition [4]: 84.7%
CN1CCS/C1=N\C(=O)CN | 4670 | 549 | 54 | 11 |  | 
CC(=O)NCC(=O)/N=C1\SCCN1C | 936 | 408 | 51 | 24 | 11600 | Specific activity [6]: 33200 dpm; inhibition [8]: 84.9%; inhibition [9]: 60.6%
CN1CCS/C1=N\C(=O)c1cccnc1 | 570 | 279 | 5 | 0 | 18400 | inhibition [10]: 37.8%; inhibition [11]: 76.2%
CC(=O)NC(Cc1ccccc1)C(=O)/N=C1\SCCN1C (configuration not stated) | 173 |  | 23 | 8 | 24100 | LD50 [12]: > 2000 mg/kg; inhibition [8]: 69%; inhibition [13]: 28.9%; Specific activity [14]: 60000 dpm
CN1CCS/C1=N\S(=O)(=O)[O-].[Na+] | > 5 | > 2.5 |  |  |  | 
CN1CCS/C1=N\C(=O)/N=C1\SCCN1C | 2000 |  | 0 |  | 61200 | LD50 [12]: 1140 mg/kg; inhibition [8]: 31.9%
CN1CCSC1=N |  |  |  |  |  | Dose excreted [15]: 3.1%; Dose excreted [16]: 0.9%; LD50 [17]: 118 mg/kg; Dose excreted [18]: 5.3%; Dose excreted [19]: 82.8%; Dose excreted [20]: 89.7%; Dose excreted [21]: 2.9%; Dose excreted [22]: 0.6%; Dose excreted [23]: 46.4%; Dose excreted [24]: 0.1%; Dose excreted [25]: 46.5%; Dose excreted [26]: 4.3%; Dose excreted [27]: 3.9%; Dose excreted [28]: 3.2%; Dose excreted [29]: 27.7%; Dose excreted [30]: 0.3%; Dose excreted [31]: 1.6%; Dose excreted [32]: 3.3%; LD50 [33]: 432 mg/kg; Dose excreted [34]: 38.8%
CN1CCS/C1=N\CNC(=O)c1ccccc1 | 534 | 122 |  |  |  | 
CN1CCS/C1=N\C(=O)OC(C)(C)C | 306 | 68 | 6 |  |  | 
CN1CCS/C1=N\C(=O)CCC(=O)O | > 8 | 1280 | 20 |  |  | Specific activity [35]: 34000 dpm; inhibition [35]: 11.4%; Specific activity [36]: 36100 dpm; inhibition [36]: 35.8%
CC(=O)CC(=O)/N=C1\SCCN1C |  |  | 51 | 24 |  | 
